Data as given in ChEMBL document CHEMBL1128436, “Synthesis and biological evaluation of a new series of sterols as potential hypocholesterolemic agents” (1995).
The source made the active and inactive calls. No cut-off for these calls is given here.

Experiments:
Cricetinae gen. sp. [1] = assay: Total serum cholesterol level with relative to the control value (313(24)) in hamsters at a dose of 0.2% of diet for 1 week; format: functional, Cricetulus griseus
Mesocricetus auratus [2] = species: Mesocricetus auratus; assay: Serum cholesterol level changes with relative to the control value (313(24)) in hamsters at a dose of 0.2% of diet for 1 week
CHO [3] = assay: In vitro [1-14C]-acetate]-cholesterol biosynthesis inhibition assay (14CACBI) in CHO cells; neg = Negative :no effect on biosynthesis of cholesterol; format: functional, cell-based; settings: Cricetulus griseus
Summary of the method: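 Confluent CHO cells in replicate 100 mm dishes were held 20 h in assay medium without 25-hydroxycholesterol, with ethanol vehicle (0.5% v/v) or compound at 20 μg/mL. [1-14C]acetate was then added (final 1 μCi/mL) for 4 h more. Cells were scraped and sonicated, lipids separated, and the cholesterol band scraped and counted by scintillation.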

CHO [4] = assay: Capability of derepressing the transcription of SV40 promoter in CHO cells by luciferase assay; NA= Not active within the test range 0-20 ug/mL; format: functional, cell-based; settings: Cricetulus griseus
Summary of the method: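 Counter-screen in CHO clone SV40/LN9, with luciferase driven by the SV40 promoter. Confluent monolayers were given compound at 0.30-20 μg/mL for 24 h in serum-free albumin assay medium, triplicate wells. Lysates were read for luciferase peak luminescence, normalized to lysate protein.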

[5] = target: Low-density lipoprotein receptor (Homo sapiens) (UniProt P01130); assay: Luciferase activity (LDLR/Luc) expressed as light units/microg assayed in LMB the percentage specific light induction of agent over the control at concentration of 20 ug/mL was determined in vitro.
Sequence of Low-density lipoprotein receptor (Homo sapiens) (P01130 whole entry, the tested form may be a part): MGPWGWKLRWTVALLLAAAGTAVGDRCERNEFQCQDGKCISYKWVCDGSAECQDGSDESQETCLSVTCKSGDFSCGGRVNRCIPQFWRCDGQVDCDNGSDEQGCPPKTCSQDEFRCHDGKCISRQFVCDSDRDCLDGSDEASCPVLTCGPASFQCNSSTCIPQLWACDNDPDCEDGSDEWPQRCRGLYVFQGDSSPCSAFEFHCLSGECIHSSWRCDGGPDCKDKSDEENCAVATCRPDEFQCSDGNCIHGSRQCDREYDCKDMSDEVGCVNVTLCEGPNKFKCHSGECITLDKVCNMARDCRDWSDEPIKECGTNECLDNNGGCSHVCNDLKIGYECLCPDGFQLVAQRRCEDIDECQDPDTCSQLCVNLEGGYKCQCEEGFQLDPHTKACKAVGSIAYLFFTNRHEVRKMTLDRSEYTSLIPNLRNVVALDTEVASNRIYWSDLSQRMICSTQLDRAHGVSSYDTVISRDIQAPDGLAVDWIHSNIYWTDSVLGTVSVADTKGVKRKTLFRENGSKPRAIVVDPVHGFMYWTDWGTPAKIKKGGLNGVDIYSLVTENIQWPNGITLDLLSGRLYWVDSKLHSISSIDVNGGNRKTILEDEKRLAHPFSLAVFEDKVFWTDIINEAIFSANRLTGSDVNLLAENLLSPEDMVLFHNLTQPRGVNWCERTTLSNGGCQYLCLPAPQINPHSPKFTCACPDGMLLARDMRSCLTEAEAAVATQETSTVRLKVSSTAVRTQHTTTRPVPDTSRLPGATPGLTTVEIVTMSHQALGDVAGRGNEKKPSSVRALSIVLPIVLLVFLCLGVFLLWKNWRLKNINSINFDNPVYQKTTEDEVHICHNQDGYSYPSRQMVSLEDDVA
Summary of the method: (§1)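 Stably transfected CHO clone S27/B30 (LDL receptor promoter fused to firefly luciferase), grown to confluence (2-3 days, 37 °C, 5% CO2). Then 24 h in serum-free assay medium (DMEM/Ham's F-12 3:1, 0.5% bovine albumin) with 25-hydroxycholesterol 0.5 μg/mL plus compound at 0.30-20 μg/mL from ethanol stock, triplicate wells. Lysate luciferase peak light per μg protein (Coomassie). EC30 = concentration giving 30% rise over control. MA = % specific induction at 20 μg/mL.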

[6] = target: Low-density lipoprotein receptor (Homo sapiens) (UniProt P01130); assay: Capability of derepressing the transcription of human Low density lipoprotein receptor promoter in the presence of 25-hydroxycholesterol in CHO cells by luciferase assay; format: cell-based; summary of the method: as §1
[7] = target: Low-density lipoprotein receptor (Homo sapiens) (UniProt P01130); assay: (§2) Capability of derepressing the transcription of Low density lipoprotein receptor promoter in the presence of 25-hydroxycholesterol in CHO cells measured as maximum activity at 20 ug/mL; format: cell-based; summary of the method: as §1
Mesocricetus auratus [8] = species: Mesocricetus auratus; assay: Serum cholesterol level change relative to the control value (425(58)) in hamsters at a dose of 0.2% of diet for 1 week
Cricetinae gen. sp. [9] = assay: Total serum cholesterol level with relative to the control value (425(58)) in hamsters at a dose of 0.2% of diet for 1 week; format: functional, Cricetulus griseus
Cricetinae gen. sp. [10] = assay: Total serum cholesterol level with relative to the control value (333(23)) in hamsters at a dose of 0.2% of diet for 1 week; format: functional, Cricetulus griseus
Mesocricetus auratus [11] = species: Mesocricetus auratus; assay: Serum cholesterol level change relative to the control value (333(23)) in hamsters at a dose of 0.2% of diet for 1 week
Mesocricetus auratus [12] = species: Mesocricetus auratus; assay: Serum cholesterol level change relative to the control value (313(24)) in hamsters at a dose of 0.2% of diet for 1 week
[13] = target: Low-density lipoprotein receptor (Homo sapiens) (UniProt P01130); assay: Capability of derepressing the transcription of human Low density lipoprotein receptor promoter in the presence of 25-hydroxycholesterol in CHO cells by luciferase assay; NA= Not active within the test range 0-20 ug/mL; format: cell-based; summary of the method: as §1
Mesocricetus auratus [14] = species: Mesocricetus auratus; assay: Serum cholesterol level changes with relative to the control value (333(23)) in hamsters at a dose of 0.2% of diet for 1 week
Mesocricetus auratus [15] = species: Mesocricetus auratus; assay: Serum cholesterol level change relative to the control value (306(27)) was calculated.i n hamsters at a dose of 0.2% of diet for 1 week
Mesocricetus auratus [16] = species: Mesocricetus auratus; assay: Serum cholesterol level change relative to the control value (320(14)) in hamsters at a dose of 0.2% of diet for 1 week
Cricetinae gen. sp. [17] = assay: Total serum cholesterol level with relative to the control value (320(14)) in hamsters at a dose of 0.2% of diet for 1 week; format: functional, Cricetulus griseus
Cricetinae gen. sp. [18] = assay: Total serum cholesterol level with relative to the control value (366(24)) in hamsters at a dose of 0.2% of diet for 1 week; format: functional, Cricetulus griseus
Cricetinae gen. sp. [19] = assay: Total serum cholesterol level with relative to the control value (383(13)) in hamsters at a dose of 0.2% of diet for 1 week; format: functional, Cricetulus griseus
Cricetinae gen. sp. [20] = assay: Total serum cholesterol level with relative to the control value (274(23)) in hamsters at a dose of 0.2% of diet for 1 week; format: functional, Cricetulus griseus
Cricetinae gen. sp. [21] = assay: Serum cholesterol level change relative to the control value (274(23)) in hamsters at a dose of 0.2% of diet for 1 week; format: functional, Cricetulus griseus
Mesocricetus auratus [22] = species: Mesocricetus auratus; assay: Serum cholesterol level change relative to the control value (383(13)) in hamsters at a dose of 0.2% of diet for 1 week
Mesocricetus auratus [23] = species: Mesocricetus auratus; assay: Serum cholesterol level change relative to the control value (366(24)) in hamsters at a dose of 0.2% of diet for 1 week
Cricetinae gen. sp. [24] = assay: Total serum cholesterol level with relative to the control value (306(27) in hamsters at a dose of 0.2% of diet for 1 week; format: functional, Cricetulus griseus
Cricetinae gen. sp. [25] = assay: Serum cholesterol level changes with relative to the control value (425(58)) in hamsters at a dose of 0.2% of diet for 1 week; format: functional, Cricetulus griseus
Mesocricetus auratus [26] = species: Mesocricetus auratus; assay: Serum cholesterol level change relative to the control value (306(27)) in hamsters at a dose of 0.2% of diet for 1 week
[27] = target: Low-density lipoprotein receptor (Homo sapiens) (UniProt P01130); assay: as §2; format: functional, cell-based; summary of the method: as §1

| Structure (SMILES) | Total cholesterol (Cricetinae gen. sp. [1]) [mg/dL] | Activity (CHO [3]) | Activity (CHO [4]) | EC30 [6] [µM] | MA [7] [%] | other results |
| --- | --- | --- | --- | --- | --- | --- |
| C/C=C/C[C@H]1C2CC[C@H]3[C@@H]4CC[C@H]([C@H](C)CCCC(C)C)[C@@]4(C)CC[C@@H]3[C@@]2(C)CC[C@H]1O (stereo not given in full) | 210 | Negative | inactive | 11 |  | Relative change (Mesocricetus auratus [2]): -33%; MA [5]: 86% |
| C=C(Cl)C[C@H]1C2CC[C@H]3[C@@H]4CC[C@H]([C@H](C)CC[C@@H](CC)C(C)C)[C@@]4(C)CC[C@@H]3[C@@]2(C)CC[C@H]1O (stereo not given in full) |  |  | inactive | 4.2 | 120 | Relative change (Mesocricetus auratus [8]): -43%; Total cholesterol (Cricetinae gen. sp. [9]): 241 mg/dL |
| C=CC[C@H]1C2CC[C@H]3[C@@H]4CC[C@H]([C@H](C)CC[C@@H](CC)C(C)C)[C@@]4(C)CC[C@@H]3[C@@]2(C)CC[C@H]1O (stereo not given in full) |  |  | inactive | 8.2 | 95 | Total cholesterol (Cricetinae gen. sp. [10]): 217 mg/dL; Relative change (Mesocricetus auratus [11]): -35% |
| CC(C)CCC[C@@H](C)[C@H]1CC[C@H]2[C@@H]3CCC4[C@H](Cc5ccccc5)[C@H](O)CC[C@]4(C)[C@H]3CC[C@]12C (stereo not given in full) | 202 | Negative | inactive | 32 | 44 | Relative change (Mesocricetus auratus [12]): -35% |
| C/C=C/C[C@H]1C2CC[C@H]3[C@@H]4CC[C@H]([C@H](C)CCCC(C)C)[C@@]4(C)CC[C@@H]3[C@@]2(C)CC[C@@H]1O (stereo not given in full) | 245 |  |  |  |  | EC30 [13]: inactive; Relative change (Mesocricetus auratus [2]): -22% |
| C=C(Cl)C[C@H]1C2CC[C@H]3[C@@H]4CC[C@H]([C@H](C)CCCC(C)C)[C@@]4(C)CC[C@@H]3[C@@]2(C)CC[C@H]1O (stereo not given in full) |  |  | inactive | 1.8 | 141 | Total cholesterol (Cricetinae gen. sp. [10]): 200 mg/dL; Relative change (Mesocricetus auratus [14]): -40% |
| C=CC[C@H]1C2CC[C@H]3[C@@H]4CC[C@H]([C@H](C)CCCC(C)C)[C@@]4(C)CC[C@@H]3[C@@]2(C)CC[C@H]1O (stereo not given in full) | 167 | Negative | inactive | 2.9 | 127 | Relative change (Mesocricetus auratus [15]): -51%; Relative change (Mesocricetus auratus [16]): -47%; Relative change (Mesocricetus auratus [12]): -47%; Total cholesterol (Cricetinae gen. sp. [17]): 168 mg/dL; Total cholesterol (Cricetinae gen. sp. [18]): 174 mg/dL; Total cholesterol (Cricetinae gen. sp. [19]): 197 mg/dL; Total cholesterol (Cricetinae gen. sp. [10]): 199 mg/dL; Total cholesterol (Cricetinae gen. sp. [20]): 188 mg/dL; Total cholesterol (Cricetinae gen. sp. [9]): 213 mg/dL; Relative change (Cricetinae gen. sp. [21]): -31%; Relative change (Mesocricetus auratus [22]): -49%; Relative change (Mesocricetus auratus [23]): -53%; Total cholesterol (Cricetinae gen. sp. [24]): 151 mg/dL; Relative change (Cricetinae gen. sp. [25]): -50%; Relative change (Mesocricetus auratus [11]): -40% |
| CC(C)CCC[C@@H](C)[C@H]1CC[C@H]2[C@@H]3CCC4[C@H](C/C=C\Cl)[C@H](O)CC[C@]4(C)[C@H]3CC[C@]12C (stereo not given in full) |  |  |  |  |  | EC30 [13]: inactive; Relative change (Mesocricetus auratus [8]): -26%; Total cholesterol (Cricetinae gen. sp. [9]): 316 mg/dL |
| CC(C)CCC[C@@H](C)[C@H]1CC[C@H]2[C@@H]3CCC4[C@H](C/C=C/Cl)[C@H](O)CC[C@]4(C)[C@H]3CC[C@]12C (stereo not given in full) |  | Negative | inactive | 2 | 169 | Total cholesterol (Cricetinae gen. sp. [10]): 185 mg/dL; Relative change (Mesocricetus auratus [11]): -44% |
| C=CC[C@H]1C2CC[C@H]3[C@@H]4CC[C@H]([C@H](C)CCCC(C)C)[C@@]4(C)CC[C@@H]3[C@@]2(C)CC[C@@H]1O (stereo not given in full) | 198 |  |  |  |  | EC30 [13]: inactive; Relative change (Mesocricetus auratus [2]): -37% |
| C=CC[C@H]1C2=CCC3C(CC[C@@]4(C)C3CC[C@@H]4[C@H](C)CCCC(C)C)[C@@]2(C)CC[C@H]1O (stereo not given in full) |  | Negative | inactive | 3.5 | 96 | Relative change (Mesocricetus auratus [26]): -47%; Total cholesterol (Cricetinae gen. sp. [24]): 163 mg/dL |
| CCC[C@H]1C2CC[C@H]3[C@@H]4CC[C@H]([C@H](C)CCCC(C)C)[C@@]4(C)CC[C@@H]3[C@@]2(C)CC[C@H]1O (stereo not given in full) |  | Negative | inactive | 38 | 48 | Relative change (Mesocricetus auratus [26]): -27%; Total cholesterol (Cricetinae gen. sp. [24]): 222 mg/dL |
| C=CC[C@@H]1C[C@@]2(C)C(CC[C@H]3[C@@H]4CC[C@H]([C@H](C)CCCC(C)C)[C@@]4(C)CC[C@@H]32)C[C@@H]1O (stereo not given in full) | 209 | Negative | inactive | 41 | 60 | Relative change (Mesocricetus auratus [12]): -33% |
| CC(C)CCC[C@@H](C)[C@H]1CC[C@H]2[C@@H]3CCC4[C@H](Cc5ccc(Br)cc5)[C@H](O)CC[C@]4(C)[C@H]3CC[C@]12C (stereo not given in full) |  |  | inactive | 6 | 57 | Total cholesterol (Cricetinae gen. sp. [20]): 160 mg/dL; Relative change (Cricetinae gen. sp. [21]): -42% |
| Cc1ccc(C[C@H]2C3CC[C@H]4[C@@H]5CC[C@H]([C@H](C)CCCC(C)C)[C@@]5(C)CC[C@@H]4[C@@]3(C)CC[C@H]2O)cc1 (stereo not given in full) |  |  | inactive | 35 |  | Relative change (Mesocricetus auratus [8]): -33%; MA [27]: 45%; Total cholesterol (Cricetinae gen. sp. [9]): 283 mg/dL |
